Source: ChEMBL document CHEMBL2177069, “Novel peptidomimetic compounds containing redox active chalcogens and quinones as potential anticancer agents” (Eur J Med Chem, 2012)

Tests used:
Saccharomyces cerevisiae [1] = test: Growth inhibition of GTT2-deficient Saccharomyces cerevisiae YLL060C mutant at 20 ug/disc after 24 to 48 hrs by agar diffusion assay; type: functional; conditions: read-out: DIZ
In short: (§1)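 S. cerevisiae deletion mutants or wild type grown on YPD, seeded into liquid agar medium at an optical density of 0.1. 6 mm paper discs soaked with methanolic compound solution were placed on the plates and incubated at 30 °C. Growth was checked after 1 and 2 days, and the inhibition zone diameter was recorded in mm.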

Saccharomyces cerevisiae [2] = test: Growth inhibition of SOD1-deficient Saccharomyces cerevisiae YJR104C mutant at 20 ug/disc after 24 to 48 hrs by agar diffusion assay; type: functional; conditions: read-out: DIZ; in short: as §1
MCF7 = test: Cytotoxicity against human MCF7 cells after 24 hrs by MTT assay; type: functional, cell-based; conditions: MCF7, 24 h
In short: (§2)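 MTT assay. Cells were seeded at 50,000 cells/mL in medium with 10% fetal calf serum and grown for two days at 37 °C, 10% CO2. Serial dilutions of compound were then added for 24 h. MTT was added (final 0.5 mg/mL) for 2 h, and the formazan was pelleted, washed, dissolved in isopropanol with 0.4% HCl and read at 590 nm. IC50 is the concentration giving 50% of untreated-control absorbance, taken from dose-response curves; mean of two parallel experiments.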

MOLT-4 = test: Cytotoxicity against human MOLT4 cells; type: functional
SNB-19 = test: Cytotoxicity against human SNB19 cells; type: functional
HCT-15 = test: Cytotoxicity against human HCT15 cells; type: functional
OVCAR-4 = test: Cytotoxicity against human OVCAR4 cells; type: functional
EKVX = test: Cytotoxicity against human EKVX cells; type: functional
Saccharomyces cerevisiae [3] = test: Growth inhibition of COX17-deficient Saccharomyces cerevisiae YLL009C mutant at 20 ug/disc after 24 to 48 hrs by agar diffusion assay; type: functional; conditions: read-out: DIZ; in short: as §1
SF-295 = test: Cytotoxicity against human SF295 cells; type: functional
T47D = test: Cytotoxicity against human T47D cells; type: functional
DU-145 = test: Cytotoxicity against human DU145 cells; type: functional
U-251 = test: Cytotoxicity against human U251 cells; type: functional
NCI-H322M = test: Cytotoxicity against human NCI-H322M cells; type: functional
HOP-62 = test: Cytotoxicity against human HOP62 cells; type: functional
Saccharomyces cerevisiae [4] = test: Growth inhibition of WSC4-deficient Saccharomyces cerevisiae YHL028W mutant at 20 ug/disc 24 to 48 hrs by agar diffusion assay; type: functional; conditions: read-out: DIZ; in short: as §1
SK-MEL-28 = test: Cytotoxicity against human SK-MEL-28 cells; type: functional
A498 [5] = test: Cytotoxicity against human A498 cells after 24 hrs by MTT assay; type: functional, cell-based; conditions: A498, 24 h; in short: as §2
SNB-75 = test: Cytotoxicity against human SNB75 cells; type: functional
SN12C = test: Cytotoxicity against human SN12C cells; type: functional
M14 = test: Cytotoxicity against human M14 cells; type: functional
MDA-MB-231 = test: Cytotoxicity against human MDA-MB-231 cells; type: functional
Hs-578T = test: Cytotoxicity against human Hs578T cells; type: functional
BT-549 = test: Cytotoxicity against human BT549 cells; type: functional
OVCAR-8 = test: Cytotoxicity against human OVCAR8 cells; type: functional
NCI-H460 = test: Cytotoxicity against human NCI-H460 cells; type: functional
HUVEC = test: Cytotoxicity against human HUVEC cells after 24 hrs by MTT assay; type: cell-based; in short: as §2
UO-31 = test: Cytotoxicity against human UO31 cells; type: functional
OVCAR-5 = test: Cytotoxicity against human OVCAR5 cells; type: functional
A498 [6] = test: Cytotoxicity against human A498 cells; type: functional
MDA-MB-468 = test: Cytotoxicity against human MDA-MB-468 cells; type: functional
SK-OV-3 = test: Cytotoxicity against human SKOV3 cells; type: functional
[7] = Cytotoxicity against human 786-O cells; type: functional
A549 = test: Cytotoxicity against human A549 cells; type: functional
HCC 2998 = test: Cytotoxicity against human HCC2998 cells; type: functional
Saccharomyces cerevisiae [8] = test: Growth inhibition of wild type Saccharomyces cerevisiae BY4741 at 20 ug/disc after 24 to 48 hrs by agar diffusion assay; type: functional; conditions: read-out: DIZ; in short: as §1
Saccharomyces cerevisiae [9] = test: Growth inhibition of RCK1-deficient Saccharomyces cerevisiae YGL158W mutant at 20 ug/disc after 24 to 48 hrs by agar diffusion assay; type: functional; conditions: read-out: DIZ; in short: as §1
SK-MEL-2 = test: Cytotoxicity against human SK-MEL-2 cells; type: functional
SR = test: Cytotoxicity against human SR cells; type: functional
MDA-MB-435 = test: Cytotoxicity against human MDA-MB-435 cells; type: functional
SK-MEL-5 = test: Cytotoxicity against human SK-MEL-5 cells; type: functional

In the case of `CC1=C([Se]CC(OC(=O)[C@@H](CSSC(C)(C)C)NC(=O)C(C)(C)C)C(=O)NCCCCCC(=O)OCc2ccccc2)C(=O)c2ccccc2C1=O` (stereo not given in full), the zone of inhibition at 20 µg/disc (Saccharomyces cerevisiae [1]) is reported as 12 mm, the zone of inhibition at 20 µg/disc (Saccharomyces cerevisiae [2]) is reported as 12 mm and the IC50 (MCF7) is reported as 8 µM. For the same molecule, the GI50 (MOLT-4) was 3.24 µM, the LC50 (MOLT-4) was over 100 µM and the TGI (MOLT-4; read-out: pTGI (converted)) was 9.55 µM. For the same molecule, the GI50 (SNB-19) was 1.1 µM, the LC50 (SNB-19) was 6.03 µM and the TGI (SNB-19; read-out: pTGI (converted)) was 2.57 µM. For the same molecule, the GI50 (HCT-15) was 3.24 µM, the LC50 (HCT-15) was 66.1 µM and the TGI (HCT-15; read-out: pTGI (converted)) was 12.9 µM. For the same molecule, the GI50 (OVCAR-4) was 1.58 µM, the LC50 (OVCAR-4) was 5.62 µM and the TGI (OVCAR-4; read-out: pTGI (converted)) was 2.95 µM. For the same molecule, the GI50 (EKVX) was 2.24 µM, the LC50 (EKVX) was over 100 µM and the TGI (EKVX; read-out: pTGI (converted)) was 5.37 µM. It also gave a zone of inhibition at 20 µg/disc (Saccharomyces cerevisiae [3]) of 0 mm, a GI50 (SF-295) of 0.316 µM and an LC50 (SF-295) of over 100 µM. For the same molecule, the TGI (SF-295; read-out: pTGI (converted)) was 1.95 µM, the GI50 (T47D) was 2.19 µM and the LC50 (T47D) was over 100 µM. It also gave a TGI (T47D; read-out: pTGI (converted)) of 6.46 µM, a GI50 (DU-145) of 2.14 µM and an LC50 (DU-145) of 9.55 µM. For the same molecule, the TGI (DU-145; read-out: pTGI (converted)) was 4.47 µM, the GI50 (U-251) was 1.26 µM and the LC50 (U-251) was 6.31 µM. For the same molecule, the TGI (U-251; read-out: pTGI (converted)) was 2.82 µM, the GI50 (NCI-H322M) was 0.398 µM and the LC50 (NCI-H322M) was over 100 µM. The TGI (NCI-H322M; read-out: pTGI (converted)) was 2.29 µM, the GI50 (HOP-62) was 1.02 µM and the LC50 (HOP-62) was 9.12 µM. For the same molecule, the TGI (HOP-62; read-out: pTGI (converted)) was 3.02 µM, the zone of inhibition at 20 µg/disc (Saccharomyces cerevisiae [4]) was 14 mm and the GI50 (SK-MEL-28) was 1.91 µM. The LC50 (SK-MEL-28) was 6.46 µM, the TGI (SK-MEL-28; read-out: pTGI (converted)) was 3.55 µM and the IC50 (A498 [5]) was 13 µM. It also gave a GI50 (SNB-75) of 1.38 µM, an LC50 (SNB-75) of 5.13 µM and a TGI (SNB-75; read-out: pTGI (converted)) of 2.69 µM. It also gave a GI50 (SN12C) of 2 µM, an LC50 (SN12C) of 7.59 µM and a TGI (SN12C; read-out: pTGI (converted)) of 3.89 µM. It also gave a GI50 (M14) of 2.04 µM, an LC50 (M14) of 7.94 µM and a TGI (M14; read-out: pTGI (converted)) of 4.07 µM. For the same molecule, the GI50 (MDA-MB-231) was 1.91 µM, the LC50 (MDA-MB-231) was 9.33 µM and the TGI (MDA-MB-231; read-out: pTGI (converted)) was 4.27 µM. The GI50 (Hs-578T) was 2.19 µM, the LC50 (Hs-578T) was over 100 µM and the TGI (Hs-578T; read-out: pTGI (converted)) was 5.5 µM. It also gave a GI50 (BT-549) of 1.78 µM, an LC50 (BT-549) of 5.62 µM and a TGI (BT-549; read-out: pTGI (converted)) of 3.16 µM. The GI50 (OVCAR-8) was 2 µM, the LC50 (OVCAR-8) was 7.08 µM and the TGI (OVCAR-8; read-out: pTGI (converted)) was 3.8 µM. The GI50 (NCI-H460) was 0.631 µM, the LC50 (NCI-H460) was 9.55 µM and the TGI (NCI-H460; read-out: pTGI (converted)) was 2.51 µM. It also gave an IC50 (HUVEC) of 10 µM, a GI50 (UO-31) of 1.48 µM and an LC50 (UO-31) of 6.76 µM. It also gave a TGI (UO-31; read-out: pTGI (converted)) of 3.16 µM, a GI50 (OVCAR-5) of 2.57 µM and an LC50 (OVCAR-5) of 17.4 µM. For the same molecule, the TGI (OVCAR-5; read-out: pTGI (converted)) was 5.5 µM, the GI50 (A498 [6]) was 1.62 µM and the LC50 (50% lethal concentration) (A498 [6]) was 56.2 µM. For the same molecule, the TGI (A498 [6]; read-out: pTGI (converted)) was 4.79 µM, the GI50 (MDA-MB-468) was 2.19 µM and the LC50 (MDA-MB-468) was 8.51 µM. It also gave a TGI (MDA-MB-468; read-out: pTGI (converted)) of 4.37 µM, a GI50 (SK-OV-3) of 1.55 µM and an LC50 (SK-OV-3) of 5.5 µM. The TGI (SK-OV-3; read-out: pTGI (converted)) was 2.95 µM, the GI50 ([7]; 786-0) was 2.09 µM and the LC50 ([7]; 786-0) was 6.31 µM. For the same molecule, the TGI ([7]; 786-0, read-out: pTGI (converted)) was 3.63 µM, the GI50 (A549) was 2.09 µM and the LC50 (A549) was over 100 µM. The TGI (A549; read-out: pTGI (converted)) was 5.37 µM, the GI50 (HCC 2998) was 2.19 µM and the LC50 (HCC 2998) was 7.24 µM. The TGI (HCC 2998; read-out: pTGI (converted)) was 3.98 µM, the zone of inhibition at 20 µg/disc (Saccharomyces cerevisiae [8]) was 0 mm and the zone of inhibition at 20 µg/disc (Saccharomyces cerevisiae [9]) was 0 mm. The GI50 (SK-MEL-2) was 2.24 µM, the LC50 (SK-MEL-2) was 39.8 µM and the TGI (SK-MEL-2; read-out: pTGI (converted)) was 5.01 µM. The GI50 (SR) was 3.8 µM, the LC50 (SR) was over 100 µM and the TGI (SR; read-out: pTGI (converted)) was 18.6 µM. The GI50 (MDA-MB-435) was 2.29 µM, the LC50 (MDA-MB-435) was 25.1 µM and the TGI (MDA-MB-435; read-out: pTGI (converted)) was 5.5 µM. It also gave a GI50 (SK-MEL-5) of 1.91 µM, an LC50 (SK-MEL-5) of 5.89 µM and a TGI (SK-MEL-5; read-out: pTGI (converted)) of 3.31 µM.
